What was measured:
[1] = Inhibition of pyroglutamylaminopeptidase at a dose of 13.02 mM relative to 2-Oxo-hexahydro-pyrimidine-4-carboxylic acid; details: 13020 µM
Method in brief: (§1)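 Enzyme purchased commercially, 5.5 units per digestion in pH 8.0 phosphate deblocking buffer (5% glycerol, 5 mM DTT, 10 mM EDTA, N2/Ar-purged). Preincubated 3 min at 37 °C, then substrate plus Leu internal standard added with the inhibitor at the stated level and digested 180 min at 37 °C. Gly-Ile released was quantitated by amino acid analysis. Values are cleavage relative to the uninhibited digest (set to 1.0), from a single experiment.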

[2] = Inhibition of pyroglutamylaminopeptidase at a dose of 6.51 mM relative to Pyrrolidin-2-one-CO-Gly-Ile; details: 6510 µM; method in brief: as §1
[3] = Inhibition of pyroglutamylaminopeptidase at a dose of 6.51 mM relative to 2-Oxo-hexahydro-pyrimidine-4-carboxylic acid; details: 6510 µM; method in brief: as §1
[4] = Inhibition of pyroglutamylaminopeptidase at a dose of 13.02 mM relative to Pyrrolidin-2-one-CO-Gly-Ile; details: 13020 µM; method in brief: as §1
[5] = Inhibition of pyroglutamylaminopeptidase at a dose of 8.32 mM relative to Pyrrolidin-2-one-CO-Gly-Ile; details: 8320 µM; method in brief: as §1
[6] = Inhibition of pyroglutamylaminopeptidase at a dose of 8.32 mM relative to 2-Oxo-hexahydro-pyrimidine-4-carboxylic acid; details: 8320 µM; method in brief: as §1
[7] = Inhibition of pyroglutamylaminopeptidase at a dose of 16.64 mM relative to 2-Oxo-hexahydro-pyrimidine-4-carboxylic acid; details: 16640 µM; method in brief: as §1
[8] = Inhibition of pyroglutamylaminopeptidase at a dose of 16.64 mM relative to Pyrrolidin-2-one-CO-Gly-Ile; details: 16640 µM; method in brief: as §1

| Hydrolysis rate [1] | Hydrolysis rate [2] | Hydrolysis rate [3] | Hydrolysis rate [4] | Hydrolysis rate [5] | Hydrolysis rate [6] | Hydrolysis rate [7] | Hydrolysis rate [8] | SMILES |
| --- | --- | --- | --- | --- | --- | --- | --- | --- |
| 0.093 | 0.586 | 0.206 | 0.333 |  |  |  |  | O=C1CC[C@@H](C(=O)O)N1 [PIDOLIC ACID] |
| 0.308 | 0.854 | 0.533 | 0.707 |  |  |  |  | O=C1NCC(C(=O)O)N1 (configuration not stated) |
|  |  |  |  | 0.889 | 0.86 | 0.752 | 0.884 | O=C1NCCC(C(=O)O)N1 (configuration not stated) |
